Consider three compounds from ChEMBL document CHEMBL5653631, “A Potent and Selective ULK1 Inhibitor Suppresses Autophagy and Sensitizes Cancer Cells to Nutrient Stress” (iScience, 2018).

Assay [1] has as its target Receptor-interacting serine/threonine-protein kinase 2 (Homo sapiens) (UniProt O43353). The assay is described as follows: Inhibition of human recombinant RIPK2 at 40 nM related to control ULK1.
The target in assay [2] is Tyrosine-protein kinase ABL2 (Homo sapiens) (UniProt P42684). The assay is described as follows: Inhibition of human recombinant ABL2 at 40 nM related to control ULK1. The gist of the method: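 Radiometric activity assays in a panel of 327 human recombinant kinases, each run in duplicate at one inhibitor concentration. Activity remaining is expressed as percent of vehicle control, and percent inhibition is calculated as 100% minus percent activity remaining.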

In assay [3] the target is Serine/threonine-protein kinase Nek7 (Homo sapiens) (UniProt Q8TDX7). In words: Inhibition of human recombinant NEK7 at 40 nM related to control ULK1.
Serine/threonine-protein kinase Nek7 (Homo sapiens), sequence (Q8TDX7 whole entry, looked up): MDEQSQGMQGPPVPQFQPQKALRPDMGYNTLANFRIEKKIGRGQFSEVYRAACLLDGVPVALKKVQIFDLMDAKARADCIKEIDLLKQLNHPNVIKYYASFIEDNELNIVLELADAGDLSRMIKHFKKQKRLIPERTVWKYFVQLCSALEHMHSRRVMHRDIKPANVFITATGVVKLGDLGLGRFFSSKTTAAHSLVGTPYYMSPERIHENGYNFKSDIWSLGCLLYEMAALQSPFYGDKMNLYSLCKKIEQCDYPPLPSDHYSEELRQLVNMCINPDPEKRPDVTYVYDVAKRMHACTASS
For assay [4], the target named is Fibroblast growth factor receptor 2 (Homo sapiens) (UniProt P21802). The assay is described as follows: Inhibition of human recombinant FGFR2 at 40 nM in presence of ATP by radiometric assay relative to control.
Assay [5] concerns the target T1, Ephrin type-A receptor 8 (Homo sapiens) (UniProt P29322).
T1 sequence (whole entry): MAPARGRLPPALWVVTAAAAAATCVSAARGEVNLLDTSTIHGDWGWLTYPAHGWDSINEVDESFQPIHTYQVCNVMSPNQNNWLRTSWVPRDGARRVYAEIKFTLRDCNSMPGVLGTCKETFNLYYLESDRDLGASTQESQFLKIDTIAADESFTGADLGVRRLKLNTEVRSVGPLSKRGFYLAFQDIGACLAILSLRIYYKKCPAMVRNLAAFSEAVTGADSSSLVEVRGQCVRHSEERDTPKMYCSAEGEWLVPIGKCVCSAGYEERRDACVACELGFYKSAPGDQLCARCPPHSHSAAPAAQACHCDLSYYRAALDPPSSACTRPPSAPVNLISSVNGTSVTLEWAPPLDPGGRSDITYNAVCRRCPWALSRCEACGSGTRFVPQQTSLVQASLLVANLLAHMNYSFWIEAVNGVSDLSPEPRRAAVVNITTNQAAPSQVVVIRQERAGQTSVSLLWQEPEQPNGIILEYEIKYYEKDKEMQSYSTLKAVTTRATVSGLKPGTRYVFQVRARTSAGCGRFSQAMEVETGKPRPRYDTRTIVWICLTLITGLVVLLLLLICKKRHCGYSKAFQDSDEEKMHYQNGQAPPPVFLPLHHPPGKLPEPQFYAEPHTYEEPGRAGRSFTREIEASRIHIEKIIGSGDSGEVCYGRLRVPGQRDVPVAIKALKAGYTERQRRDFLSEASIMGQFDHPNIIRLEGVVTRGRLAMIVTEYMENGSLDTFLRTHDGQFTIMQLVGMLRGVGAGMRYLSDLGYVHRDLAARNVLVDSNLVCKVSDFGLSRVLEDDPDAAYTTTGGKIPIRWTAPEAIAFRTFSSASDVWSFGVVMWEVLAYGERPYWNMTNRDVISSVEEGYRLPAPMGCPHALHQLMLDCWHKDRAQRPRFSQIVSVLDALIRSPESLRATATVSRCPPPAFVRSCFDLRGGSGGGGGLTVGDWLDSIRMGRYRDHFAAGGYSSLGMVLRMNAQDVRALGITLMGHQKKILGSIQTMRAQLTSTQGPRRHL
The assay is described as follows: Inhibition of human recombinant EphA8 at 500 nM in presence of ATP by radiometric assay relative to control.

The target of assay [6] is T2, Serine/threonine-protein kinase BRSK2 (Homo sapiens) (UniProt Q8IWQ3).
T2 sequence (whole entry): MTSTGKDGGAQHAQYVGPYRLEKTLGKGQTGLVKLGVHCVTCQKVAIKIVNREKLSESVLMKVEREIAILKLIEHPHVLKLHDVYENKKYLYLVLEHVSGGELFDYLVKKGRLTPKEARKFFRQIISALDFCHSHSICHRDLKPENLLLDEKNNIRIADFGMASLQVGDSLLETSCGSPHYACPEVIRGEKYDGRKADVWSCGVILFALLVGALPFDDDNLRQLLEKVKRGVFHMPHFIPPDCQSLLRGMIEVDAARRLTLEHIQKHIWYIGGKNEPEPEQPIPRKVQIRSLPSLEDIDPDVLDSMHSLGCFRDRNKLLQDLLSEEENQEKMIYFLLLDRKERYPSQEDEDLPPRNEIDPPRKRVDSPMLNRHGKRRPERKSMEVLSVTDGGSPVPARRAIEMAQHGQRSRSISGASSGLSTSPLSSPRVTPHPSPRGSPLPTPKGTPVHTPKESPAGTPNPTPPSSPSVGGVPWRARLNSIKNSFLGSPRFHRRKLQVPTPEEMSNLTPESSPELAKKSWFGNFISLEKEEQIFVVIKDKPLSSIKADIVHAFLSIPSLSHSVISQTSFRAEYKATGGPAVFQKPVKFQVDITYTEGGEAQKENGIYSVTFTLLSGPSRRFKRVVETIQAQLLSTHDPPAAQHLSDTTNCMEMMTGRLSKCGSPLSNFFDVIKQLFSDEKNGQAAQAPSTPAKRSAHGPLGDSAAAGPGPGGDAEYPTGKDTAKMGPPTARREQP
The assay is described as follows: Inhibition of human recombinant BRSK2 at 500 nM related to control ULK1.

The target of assay [7] is Receptor tyrosine-protein kinase erbB-4 (Homo sapiens) (UniProt Q15303). In words: Inhibition of human recombinant ErbB4 at 500 nM related to control ULK1.
The target in assay [8] is Serine/threonine-protein kinase 24 (Homo sapiens) (UniProt Q9Y6E0). The assay is described as follows: Inhibition of human recombinant MST3 at 15 nM in presence of ATP by radiometric assay relative to control.
Serine/threonine-protein kinase 24 (Homo sapiens), sequence (Q9Y6E0 whole entry, looked up): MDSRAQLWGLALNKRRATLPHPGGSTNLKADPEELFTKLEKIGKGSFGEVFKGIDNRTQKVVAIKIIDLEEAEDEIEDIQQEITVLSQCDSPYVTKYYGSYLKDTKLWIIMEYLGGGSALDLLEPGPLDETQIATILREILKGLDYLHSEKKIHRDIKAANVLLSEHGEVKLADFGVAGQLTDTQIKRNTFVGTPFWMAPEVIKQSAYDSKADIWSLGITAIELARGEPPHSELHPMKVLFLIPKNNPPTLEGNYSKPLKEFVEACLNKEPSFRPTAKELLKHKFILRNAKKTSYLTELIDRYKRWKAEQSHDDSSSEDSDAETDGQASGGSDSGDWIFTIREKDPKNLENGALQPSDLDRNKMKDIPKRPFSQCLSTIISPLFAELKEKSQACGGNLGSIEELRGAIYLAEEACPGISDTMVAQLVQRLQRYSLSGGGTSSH
The target in assay [9] is Serine-protein kinase ATM (Homo sapiens) (UniProt Q13315). In words: Inhibition of human recombinant ATM at 15 nM related to control ULK1. The essentials:
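Panel of 327 recombinant human kinases, each assayed in vitro by radiometric activity assay in duplicate at a single inhibitor concentration per compound, chosen with reference to its ULK1 inhibition. Activity remaining was expressed as percent of vehicle control, and percent inhibition was calculated as 100 minus percent activity remaining.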

Assay [10] has as its target Dual specificity protein kinase CLK1 (Homo sapiens) (UniProt P49759). In words: Inhibition of human recombinant CLK1 at 15 nM related to control ULK1.
The target in assay [11] is 3-phosphoinositide-dependent protein kinase 1 (Homo sapiens) (UniProt O15530). In words: Inhibition of human recombinant PDK1 at 15 nM related to control ULK1.
3-phosphoinositide-dependent protein kinase 1 (Homo sapiens), sequence (O15530 whole entry, looked up): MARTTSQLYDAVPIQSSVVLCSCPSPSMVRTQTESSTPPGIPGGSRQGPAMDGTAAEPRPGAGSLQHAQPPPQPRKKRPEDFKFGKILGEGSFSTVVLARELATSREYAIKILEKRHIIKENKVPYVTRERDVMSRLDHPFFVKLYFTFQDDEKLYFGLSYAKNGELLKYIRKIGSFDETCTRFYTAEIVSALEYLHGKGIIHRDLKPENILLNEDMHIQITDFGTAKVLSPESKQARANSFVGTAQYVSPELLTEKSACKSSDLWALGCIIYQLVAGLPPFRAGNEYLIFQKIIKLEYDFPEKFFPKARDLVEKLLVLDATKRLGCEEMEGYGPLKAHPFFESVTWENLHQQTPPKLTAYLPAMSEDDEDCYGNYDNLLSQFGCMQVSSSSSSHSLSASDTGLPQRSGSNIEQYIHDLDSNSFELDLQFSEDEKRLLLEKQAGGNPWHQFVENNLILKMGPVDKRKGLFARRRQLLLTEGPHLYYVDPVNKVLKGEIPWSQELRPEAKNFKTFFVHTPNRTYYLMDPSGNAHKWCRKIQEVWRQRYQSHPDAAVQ
In assay [12] the target is Platelet-derived growth factor receptor alpha (Homo sapiens) (UniProt P16234). In words: Inhibition of human recombinant PDGFRa at 15 nM in presence of ATP by radiometric assay relative to control.
Assay [13] has as its target RAC-alpha serine/threonine-protein kinase (Homo sapiens) (UniProt P31749). In words: Inhibition of human recombinant AKT1 at 15 nM related to control ULK1.
The target of assay [14] is Cyclin-dependent kinase 2 (Homo sapiens) (UniProt P24941). In words: Inhibition of human recombinant CDK2 at 15 nM in presence of ATP by radiometric assay relative to control.

The inhibition is the drop in the measured response relative to a control, in per cent.

Receptor-interacting serine/threonine-protein kinase 2 (Homo sapiens), sequence (O43353 whole entry): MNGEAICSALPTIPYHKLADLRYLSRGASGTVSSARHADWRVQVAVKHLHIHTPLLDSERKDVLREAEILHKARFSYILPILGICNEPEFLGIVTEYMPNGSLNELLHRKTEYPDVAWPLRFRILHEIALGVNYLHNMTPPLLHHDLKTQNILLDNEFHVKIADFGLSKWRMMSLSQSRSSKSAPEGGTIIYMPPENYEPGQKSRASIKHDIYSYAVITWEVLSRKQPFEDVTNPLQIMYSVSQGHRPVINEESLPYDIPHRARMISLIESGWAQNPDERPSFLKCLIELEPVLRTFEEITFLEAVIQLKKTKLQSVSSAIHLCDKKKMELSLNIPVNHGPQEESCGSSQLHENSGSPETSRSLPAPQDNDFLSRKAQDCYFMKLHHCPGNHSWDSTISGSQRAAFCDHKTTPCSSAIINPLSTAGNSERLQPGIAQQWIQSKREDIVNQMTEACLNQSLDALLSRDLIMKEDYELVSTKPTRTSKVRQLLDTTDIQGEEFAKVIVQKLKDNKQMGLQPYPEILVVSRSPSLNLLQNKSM
Serine-protein kinase ATM (Homo sapiens), sequence (Q13315 whole entry): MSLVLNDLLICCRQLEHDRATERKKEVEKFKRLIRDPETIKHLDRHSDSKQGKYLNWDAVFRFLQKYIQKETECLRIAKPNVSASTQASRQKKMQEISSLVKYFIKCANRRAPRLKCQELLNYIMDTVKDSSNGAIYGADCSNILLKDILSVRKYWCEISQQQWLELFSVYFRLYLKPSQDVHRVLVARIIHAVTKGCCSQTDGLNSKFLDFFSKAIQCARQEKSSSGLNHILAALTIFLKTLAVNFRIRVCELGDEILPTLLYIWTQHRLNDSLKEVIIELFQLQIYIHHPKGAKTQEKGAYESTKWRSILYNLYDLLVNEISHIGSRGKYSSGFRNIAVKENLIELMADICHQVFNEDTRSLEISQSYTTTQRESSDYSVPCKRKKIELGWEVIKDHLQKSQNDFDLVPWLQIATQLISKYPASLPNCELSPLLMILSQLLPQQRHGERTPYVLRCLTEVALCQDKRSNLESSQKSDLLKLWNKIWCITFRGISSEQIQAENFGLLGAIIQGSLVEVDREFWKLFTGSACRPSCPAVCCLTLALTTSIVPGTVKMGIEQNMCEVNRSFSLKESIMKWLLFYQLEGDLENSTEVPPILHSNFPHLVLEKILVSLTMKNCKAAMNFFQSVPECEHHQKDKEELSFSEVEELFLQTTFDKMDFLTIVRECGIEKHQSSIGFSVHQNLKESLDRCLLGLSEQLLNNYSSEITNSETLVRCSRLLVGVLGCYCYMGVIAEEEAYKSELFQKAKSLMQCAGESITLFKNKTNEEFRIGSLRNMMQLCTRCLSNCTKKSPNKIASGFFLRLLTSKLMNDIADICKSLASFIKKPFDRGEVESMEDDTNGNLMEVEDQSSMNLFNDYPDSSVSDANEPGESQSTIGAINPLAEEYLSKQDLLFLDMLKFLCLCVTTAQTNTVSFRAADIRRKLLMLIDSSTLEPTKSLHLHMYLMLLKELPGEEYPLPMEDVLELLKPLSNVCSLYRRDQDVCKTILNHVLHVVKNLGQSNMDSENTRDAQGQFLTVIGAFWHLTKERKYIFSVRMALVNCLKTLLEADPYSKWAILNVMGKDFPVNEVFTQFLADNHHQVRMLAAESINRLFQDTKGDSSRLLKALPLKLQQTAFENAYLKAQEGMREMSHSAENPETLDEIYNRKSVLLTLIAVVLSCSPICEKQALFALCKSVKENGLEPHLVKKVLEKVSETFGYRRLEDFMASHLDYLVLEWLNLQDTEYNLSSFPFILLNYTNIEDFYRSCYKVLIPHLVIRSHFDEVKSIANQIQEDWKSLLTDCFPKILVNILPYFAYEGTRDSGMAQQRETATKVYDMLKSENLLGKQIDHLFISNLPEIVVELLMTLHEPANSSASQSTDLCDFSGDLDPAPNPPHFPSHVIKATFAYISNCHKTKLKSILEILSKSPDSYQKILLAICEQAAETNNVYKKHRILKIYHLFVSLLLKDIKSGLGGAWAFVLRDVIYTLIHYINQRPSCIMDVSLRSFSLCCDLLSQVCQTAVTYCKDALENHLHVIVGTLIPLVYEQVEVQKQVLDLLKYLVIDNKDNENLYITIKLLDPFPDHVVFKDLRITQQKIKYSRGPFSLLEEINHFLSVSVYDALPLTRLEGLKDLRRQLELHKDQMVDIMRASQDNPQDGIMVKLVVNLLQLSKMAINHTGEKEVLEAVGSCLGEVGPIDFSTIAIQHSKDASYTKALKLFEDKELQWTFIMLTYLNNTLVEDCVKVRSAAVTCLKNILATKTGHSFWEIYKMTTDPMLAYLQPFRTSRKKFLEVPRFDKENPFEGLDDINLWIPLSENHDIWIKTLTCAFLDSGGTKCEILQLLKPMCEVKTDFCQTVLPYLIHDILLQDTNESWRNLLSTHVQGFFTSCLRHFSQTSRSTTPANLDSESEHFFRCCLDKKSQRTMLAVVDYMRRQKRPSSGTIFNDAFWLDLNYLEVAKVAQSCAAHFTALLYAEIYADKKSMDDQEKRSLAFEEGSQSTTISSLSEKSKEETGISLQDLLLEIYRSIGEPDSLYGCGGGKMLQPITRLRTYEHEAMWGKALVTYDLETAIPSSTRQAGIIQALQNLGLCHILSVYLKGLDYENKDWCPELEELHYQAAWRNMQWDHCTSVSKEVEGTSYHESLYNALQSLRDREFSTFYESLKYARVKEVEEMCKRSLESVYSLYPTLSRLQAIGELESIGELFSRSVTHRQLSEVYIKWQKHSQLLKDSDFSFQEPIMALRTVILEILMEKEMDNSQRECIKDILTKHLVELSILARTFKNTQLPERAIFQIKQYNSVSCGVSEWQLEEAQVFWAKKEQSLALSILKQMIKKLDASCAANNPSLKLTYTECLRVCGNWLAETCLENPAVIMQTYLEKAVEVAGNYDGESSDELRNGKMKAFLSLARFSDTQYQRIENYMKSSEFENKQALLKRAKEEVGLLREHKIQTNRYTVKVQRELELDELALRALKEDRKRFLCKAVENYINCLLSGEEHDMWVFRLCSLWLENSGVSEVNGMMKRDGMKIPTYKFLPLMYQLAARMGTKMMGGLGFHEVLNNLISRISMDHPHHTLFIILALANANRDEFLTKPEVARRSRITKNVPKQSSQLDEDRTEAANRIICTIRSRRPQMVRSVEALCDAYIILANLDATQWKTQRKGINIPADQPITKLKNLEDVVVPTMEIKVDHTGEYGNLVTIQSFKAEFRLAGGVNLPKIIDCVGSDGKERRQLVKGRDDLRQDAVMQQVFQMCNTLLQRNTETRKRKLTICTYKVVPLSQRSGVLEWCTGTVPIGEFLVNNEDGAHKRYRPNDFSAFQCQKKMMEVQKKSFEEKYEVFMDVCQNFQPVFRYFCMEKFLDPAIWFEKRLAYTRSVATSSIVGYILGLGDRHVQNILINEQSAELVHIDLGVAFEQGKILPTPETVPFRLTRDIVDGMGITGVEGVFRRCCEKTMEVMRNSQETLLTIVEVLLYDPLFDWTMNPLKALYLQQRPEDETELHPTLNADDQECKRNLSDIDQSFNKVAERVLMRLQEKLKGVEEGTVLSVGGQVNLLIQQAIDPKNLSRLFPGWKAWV

`O=C(N[C@@H](C1CC1)C(F)(F)F)c1cc(-c2cnn3cc(-c4ccc(F)cc4)cnc23)cs1`: the fold change (FC) came to 0.41 in assay [1], 0.1 in [2] and 0 in assay [3]. The inhibition in [4] stood at 0%.
`CNC(=O)c1ccccc1Oc1nc(Nc2cc(OC)c(OC)c(OC)c2)ncc1Br`: the inhibition in assay [5] is 2%. Also, the fold change (FC) in assay [6] is 0.04; in assay [7] it was 0.
In the case of `CC(C)[C@H](NC(=O)c1cc(-c2cnn3cc(-c4ccc(OCCN5CCCCC5)cc4)cnc23)cs1)C(F)(F)F`, the inhibition in [8] was 0%; in [12], 5%; in [14], 1%. For the same compound, the fold change (FC) in [9] amounted to 0.07; in [10], 0.95; in [11] it was 0.07; in [13] it was 0.
